Source: ChEMBL document CHEMBL4177755, “Combating Drug-Resistant Fungi with Novel Imperfectly Amphipathic Palindromic Peptides” (J Med Chem, 2018)
The source made the active and inactive calls. No cut-off for these calls is given here.

Tests used:
[1] = tested on: Candida albicans; test: Induction of cell wall permeabilization in Candida albicans cgmcc 2.2086 assessed as increase in NPN uptake at 2 uM by fluorescence spectrophotometric method relative to control; assay type: functional
How it was run: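 Log-phase E. coli ATCC 25922 or C. albicans cgmcc 2.2086 at OD600 0.2 in 5 mM HEPES pH 7.4 with 5 mM glucose was preloaded 30 min with 10 μM NPN, then peptide was added. Fluorescence (ex 350, em 420 nm) was followed until it plateaued and converted to % uptake against a 100% reference. Run in triplicate.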

[2] = tested on: Escherichia coli; test: Bactericidal activity against Escherichia coli ATCC 25922 at MBC after 5 hrs by time-kill assay; assay type: functional
How it was run: (§1)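 Time-kill: E. coli ATCC 25922 or C. albicans cgmcc 2.2086 was exposed to peptide at 1× MBC/MFC. At intervals, aliquots were diluted and spread on MHA (bacteria, counted after 24 h at 37 °C) or YPDA (yeast, counted after 48 h at 28 °C). Values are means of three independent assays.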

[3] = tested on: RAW264.7; test: Induction of endotoxin-neutralization in mouse RAW264.7 cells assessed as inhibition of LPS-induced nitric oxide production after 18 hrs by Griess assay; assay type: functional, cell-based
How it was run: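 RAW 264.7 cells were stimulated with 50 ng/mL LPS with or without peptide at various concentrations. TNF-α in supernatants was measured by ELISA and NO by Griess reagent. Mean ± SEM of three independent experiments, compared against LPS alone.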

[4] = tested on: Candida albicans; test: Induction of membrane damage in Candida albicans cgmcc 2.2086 assessed as membrane deformation at MFC after 1 hr by atomic force microscopy; assay type: functional, organism-based
How it was run: (§2)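 E. coli ATCC 25922 was treated at 1× MBC and C. albicans cgmcc 2.2086 at 1× MFC, each for 1 h. Untreated control cells were processed in parallel without peptide. Surface morphology was imaged by AFM and SEM, and ultrastructure by TEM.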

[5] = tested on: Lipid bilayer; test: Binding affinity to phosphatidylglycerol/cardiolipin/phosphatidylethanolamine large unilamellar vesicle assessed as induction of calcein leakage after 15 mins by spectrofluorophotometric method
How it was run: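 Compositions were PG/CL/PE 2:1:7 w/w/w (E. coli membrane mimic; lines 4,5) and PC/PE/PI/ergosterol 5:4:1:2 w/w/w/w (fungal membrane mimic; lines 2,3). Lipids underwent 20 freeze–thaw cycles and were extruded through 100 nm filters; free calcein was removed by gel filtration.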

[6] = tested on: Lipopolysaccharide (LPS); test: Displacement of BODIPY-TR-cadaverine from Escherichia coli O111:B4 LPS at 8 uM after 1 hr by spectrofluorophotometric method relative to control
How it was run: (§3)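 Fluorescence-based displacement assay: peptide displaces BODIPY-TR-cadaverine from LPS; polymyxin B served as the LPS-binding reference.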

[7] = tested on: Escherichia coli; test: Induction of membrane damage in Escherichia coli ATCC 25922 assessed as appearance of roughened and broken membrane at MBC after 1 hr by atomic force microscopy; assay type: functional, organism-based; how it was run: as §2
[8] = tested on: Candida albicans; test: Induction of membrane damage in Candida albicans cgmcc 2.2086 assessed as membrane deformation at MFC after 1 hr by scanning electron microscopy; assay type: functional, organism-based; how it was run: as §2
[9] = tested on: Escherichia coli; test: Induction of membrane damage in Escherichia coli ATCC 25922 assessed as appearance of roughened and broken membrane at MBC after 1 hr by scanning electron microscopy; assay type: functional, organism-based; how it was run: as §2
[10] = tested on: Candida albicans; test: Fungicidal activity against Candida albicans cgmcc 2.2086 at MFC after 5 hrs by time-kill assay; assay type: functional; how it was run: as §1
[11] = tested on: Candida albicans; test: Induction of membrane damage in Candida albicans cgmcc 2.2086 assessed as intracellular content leakage at MFC after 1 hr by transmission electron microscopy; assay type: functional, organism-based
How it was run: (§4)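 E. coli ATCC 25922 or C. albicans cgmcc 2.2086 were treated with peptide at 1× MBC/MFC for 1 h alongside peptide-free controls, then imaged by AFM, SEM or TEM for membrane and ultrastructural changes.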

[12] = tested on: Candida albicans; test: Induction of membrane damage in Candida albicans cgmcc 2.2086 assessed as intracellular content leakage at MFC after 1 hr by scanning electron microscopy; assay type: functional, organism-based; how it was run: as §4
[13] = tested on: Candida albicans; test: Induction of membrane damage in Candida albicans cgmcc 2.2086 assessed as membrane creping at MFC after 1 hr by scanning electron microscopy; assay type: functional, organism-based; how it was run: as §2
[14] = tested on: Candida albicans; test: Induction of membrane damage in Candida albicans cgmcc 2.2086 assessed as empty regions formation of cytoplasm at MFC after 1 hr by transmission electron microscopy; assay type: functional, organism-based; how it was run: as §4
[15] = tested on: Escherichia coli; test: Antibacterial activity against Escherichia coli ATCC 25922 after 18 hrs in presence of 50% human heat-inactivated serum by broth dilution method; assay type: functional; settings: ATCC 25922, 18 h
[16] = tested on: Lipopolysaccharide (LPS); test: Binding affinity to Escherichia coli O111:B4 LPS by SPR spectroscopy
How it was run: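 Surface plasmon resonance with the peptide immobilized and LPS flowed over it at 3.125−25 μg/mL; binding recorded in response units (RU).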

[17] = tested on: Candida albicans; test: Induction of membrane damage in Candida albicans cgmcc 2.2086 assessed as membrane creping at MFC after 1 hr by atomic force microscopy; assay type: functional, organism-based; how it was run: as §2
[18] = tested on: RAW264.7; test: Immunostimulatory activity in mouse RAW264.7 cells assessed as induction of TNFalpha secretion by ELISA; assay type: cell-based
How it was run: (§5)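 RAW 264.7 macrophages were exposed to peptide at various concentrations. TNF-α in culture supernatants was measured by ELISA and NO by Griess reagent. Values are means ± SEM of three independent experiments.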

[19] = tested on: Lipopolysaccharide (LPS); test: Displacement of BODIPY-TR-cadaverine from Escherichia coli O111:B4 LPS at 4 uM after 1 hr by spectrofluorophotometric method relative to control; how it was run: as §3
[20] = tested on: Candida albicans; test: Induction of reactive oxygen species generation in Candida albicans cgmcc 2.2086 after 1 hr by DCFH-DA dye-based spectrofluorophotometric method; assay type: functional, organism-based
How it was run: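 E. coli ATCC 25922 and C. albicans cgmcc 2.2086 cells were exposed to a range of peptide concentrations up to 32 μM. ROS levels were read by fluorescence and expressed relative to untreated cells. Values are mean ± SEM of three independent experiments.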

[21] = tested on: Escherichia coli; test: Antibacterial activity against Escherichia coli ATCC 25922 after 18 hrs in presence of 25% human heat-inactivated serum by broth dilution method; assay type: functional; settings: ATCC 25922, 18 h
[22] = tested on: RAW264.7; test: Immunostimulatory activity in mouse RAW264.7 cells assessed as induction of nitric oxide production by Griess assay; assay type: cell-based; how it was run: as §5
[23] = tested on: Lipid bilayer; test: Binding affinity to phosphatidylcholine/phosphatidylethanolamine/phosphatidylinositol/ergosterol large unilamellar vesicle assessed as induction of calcein leakage at 2 to 32 uM after 15 mins by spectrofluorophotometric method
How it was run: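 Large unilamellar vesicles were made from PG/CL/PE (2:1:7), PC/PE/PI/ergosterol (5:4:1:2) or PC/cholesterol (10:1), loaded with 70 mM calcein in Tris/NaCl/EDTA buffer at pH 7.4, frozen and thawed 20 times, and extruded through 100 nm filters. Free dye was removed by gel filtration, and peptide-induced calcein release was measured.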

[24] = tested on: Escherichia coli; test: Disruption of cytoplasmic membrane electrical potential in Escherichia coli ATCC 25922 at MBC after 800 secs by DiSC3-5 dye-based fluorescence spectrophotometric method; assay type: functional, organism-based
[25] = tested on: Candida albicans; test: Disruption of cytoplasmic membrane electrical potential in Candida albicans cgmcc 2.2086 at MFC after 800 secs by DiSC3-5 dye-based fluorescence spectrophotometric method; assay type: functional, organism-based
How it was run: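 Cells were loaded with the membrane potential-sensitive dye DiSC3-5, and its release on peptide treatment (various concentrations, including 1× MBC/MFC) was monitored as increasing fluorescence over 800 s.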

Compound: H-RRIRIIIRIRR-NH2
- Activity [1]: 20%
- Activity [2]: >99.99%
- inhibition [3]: Dose-dependent effect
- Activity [4]: Active
- Activity [5]: Dose-dependent effect
- inhibition [6]: 95%
- Activity [7]: Active
- Activity [8]: Active
- Activity [9]: Active
- Activity [10]: >99.99%
- Activity [11]: Active
- Activity [12]: Active
- Activity [13]: Active
- Activity [14]: Active
- MIC [15]: 8 µM
- Activity [16]: Dose-dependent effect
- Activity [17]: Active
- Activity [18]: Non-Toxic
- inhibition [19]: 68%
- Activity [20]: Dose-dependent effect
- MIC [21]: 4 µM
- Activity [22]: Non-Toxic

Compound: CC[C@H](C)[C@H](NC(=O)CN)C(=O)NCC(=O)N[C@@H](C)C(=O)N[C@H](C(=O)N[C@@H](CC(C)C)C(=O)N[C@@H](CCCCN)C(=O)N[C@H](C(=O)N[C@@H](CC(C)C)C(=O)N[C@H](C(=O)N[C@H](C(=O)NCC(=O)N[C@@H](CC(C)C)C(=O)N1CCC[C@H]1C(=O)N[C@@H](C)C(=O)N[C@@H](CC(C)C)C(=O)N[C@H](C(=O)N[C@@H](CO)C(=O)N[C@@H](Cc1c[nH]c2ccccc12)C(=O)N[C@H](C(=O)N[C@@H](CCCCN)C(=O)N[C@@H](CCCNC(=N)N)C(=O)N[C@@H](CCCCN)C(=O)N[C@@H](CCCNC(=N)N)C(=O)N[C@@H](CCC(N)=O)C(=O)N[C@@H](CCC(N)=O)C(N)=O)[C@@H](C)CC)[C@@H](C)CC)[C@@H](C)O)[C@@H](C)O)C(C)C)C(C)C [MELITTIN]
- Activity [23]: Active
- Activity [24]: Active
- Activity [25]: Active
